Assay results as given in ChEMBL document CHEMBL4138242, “Synthesis and antibacterial evaluation of novel cationic chalcone derivatives possessing broad spectrum antibacterial activity” (Eur J Med Chem, 2018).

System: Staphylococcus aureus
Assay: Antibacterial activity against Staphylococcus aureus ATCC 29213 after 16 to 20 hrs by broth microdilution method
Format: functional
Settings: not given
Outline: (§1)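 Broth microdilution per CLSI. Bacteria grown 4-6 h (about 10⁸ CFU/mL), then diluted to about 10⁶ CFU/mL. Medium: Mueller-Hinton broth, except Luria-Bertani broth for E. coli. Compounds in sterile water, twofold series 256-0.5 µg/mL, mixed 1:1 with inoculum, 37 °C for 16-20 h. MIC is the lowest concentration without visible growth. Duplicate wells; experiment repeated at least twice.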

| SMILES | MIC [µg/mL] |
| --- | --- |
| CCCCCCCC[N+](C)(C)CC(=O)Nc1ccc(C(=O)/C=C/c2cccc(Cl)c2)cc1.[Cl-] | 2 |

System: Enterococcus faecalis
Assay: Antibacterial activity against Enterococcus faecalis ATCC 29212 after 16 to 20 hrs by broth microdilution method
Format: functional
Settings: not given
Outline: as §1

| SMILES | MIC [µg/mL] |
| --- | --- |
| CCCCCCCC[N+](C)(C)CC(=O)Nc1ccc(C(=O)/C=C/c2cccc(Cl)c2)cc1.[Cl-] | 1 |

System: Escherichia coli
Assay: Antibacterial activity against Escherichia coli ATCC 25922 after 16 to 20 hrs by broth microdilution method
Format: functional
Settings: not given
Outline: as §1

| SMILES | MIC [µg/mL] |
| --- | --- |
| CCCCCCCC[N+](C)(C)CC(=O)Nc1ccc(C(=O)/C=C/c2cccc(Cl)c2)cc1.[Cl-] | 4 |

System: Salmonella enterica
Assay: Antibacterial activity against Salmonella enterica ATCC 13076 after 16 to 20 hrs by broth microdilution method
Format: functional
Settings: not given
Outline: as §1

| SMILES | MIC [µg/mL] |
| --- | --- |
| CCCCCCCC[N+](C)(C)CC(=O)Nc1ccc(C(=O)/C=C/c2cccc(Cl)c2)cc1.[Cl-] | 4 |

System: not listed separately
Assay: Hemolytic activity in sheep RBC after 1 hr
Format: ADME, cell-based, Ovis aries, Erythrocyte
Settings: sheep red blood cells (erythrocytes)
Outline: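 Sheep red blood cells (150 µL suspension) mixed with 50 µL of compound dilutions (5120-10 µg/mL), 1 h at 37 °C, then centrifuged. Supernatant read at 540 nm. Percent hemolysis calculated relative to RBC-only control (0%) and 0.1% Triton X-100 (100%).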

| SMILES | HC50 at 1 h [µg/mL] |
| --- | --- |
| CCCCCCCC[N+](C)(C)CC(=O)Nc1ccc(C(=O)/C=C/c2cccc(Cl)c2)cc1.[Cl-] | 186 |

System: Staphylococcus aureus
Assay: Antibacterial activity against methicillin-resistant Staphylococcus aureus clinical isolate 1105183 cono7 after 16 to 20 hrs by broth microdilution method
Format: functional
Settings: not given
Outline: (§2)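 CLSI broth microdilution in Mueller-Hinton broth. A 4-6 h culture was diluted to about 10⁶ CFU/mL and mixed 1:1 with compound dilutions prepared at 256 to 0.5 µg/mL from aqueous stocks. Plates were incubated at 37 °C for 16-20 h and read visually for MIC. Each concentration was run in duplicate, and the experiment was repeated at least twice. Vancomycin and meropenem were comparators.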

| SMILES | MIC [µg/mL] |
| --- | --- |
| CCCCCCCC[N+](C)(C)CC(=O)Nc1ccc(C(=O)/C=C/c2cccc(Cl)c2)cc1.[Cl-] | 1 |

System: Staphylococcus aureus
Assay: Antibacterial activity against methicillin-resistant Staphylococcus aureus clinical isolate 20130911034sau after 16 to 20 hrs by broth microdilution method
Format: functional
Settings: not given
Outline: as §2

| SMILES | MIC [µg/mL] |
| --- | --- |
| CCCCCCCC[N+](C)(C)CC(=O)Nc1ccc(C(=O)/C=C/c2cccc(Cl)c2)cc1.[Cl-] | 0.5 |

System: Staphylococcus aureus
Assay: Antibacterial activity against methicillin-resistant Staphylococcus aureus clinical isolate 0831010 after 16 to 20 hrs by broth microdilution method
Format: functional
Settings: not given
Outline: as §2

| SMILES | MIC [µg/mL] |
| --- | --- |
| CCCCCCCC[N+](C)(C)CC(=O)Nc1ccc(C(=O)/C=C/c2cccc(Cl)c2)cc1.[Cl-] | 0.5 |

System: Staphylococcus aureus
Assay: Antibacterial activity against methicillin-resistant Staphylococcus aureus clinical isolate 1104060 after 16 to 20 hrs by broth microdilution method
Format: functional
Settings: not given
Outline: as §2

| SMILES | MIC [µg/mL] |
| --- | --- |
| CCCCCCCC[N+](C)(C)CC(=O)Nc1ccc(C(=O)/C=C/c2cccc(Cl)c2)cc1.[Cl-] | 8 |

System: Staphylococcus aureus
Assay: Antibacterial activity against methicillin-resistant Staphylococcus aureus clinical isolate 20131012632sau after 16 to 20 hrs by broth microdilution method
Format: functional
Settings: not given
Outline: as §2

| SMILES | MIC [µg/mL] |
| --- | --- |
| CCCCCCCC[N+](C)(C)CC(=O)Nc1ccc(C(=O)/C=C/c2cccc(Cl)c2)cc1.[Cl-] | 2 |

System: Staphylococcus aureus
Assay: Antibacterial activity against methicillin-resistant Staphylococcus aureus clinical isolate 1207007 after 16 to 20 hrs by broth microdilution method
Format: functional
Settings: not given
Outline: as §2

| SMILES | MIC [µg/mL] |
| --- | --- |
| CCCCCCCC[N+](C)(C)CC(=O)Nc1ccc(C(=O)/C=C/c2cccc(Cl)c2)cc1.[Cl-] | 0.5 |

System: Staphylococcus aureus
Assay: Antibacterial activity against methicillin-resistant Staphylococcus aureus clinical isolate 1-may after 16 to 20 hrs by broth microdilution method
Format: functional
Settings: not given
Outline: as §2

| SMILES | MIC [µg/mL] |
| --- | --- |
| CCCCCCCC[N+](C)(C)CC(=O)Nc1ccc(C(=O)/C=C/c2cccc(Cl)c2)cc1.[Cl-] | 1 |

System: Staphylococcus aureus
Assay: Antibacterial activity against methicillin-resistant Staphylococcus aureus clinical isolate 0906202 after 16 to 20 hrs by broth microdilution method
Format: functional
Settings: not given
Outline: as §2

| SMILES | MIC [µg/mL] |
| --- | --- |
| CCCCCCCC[N+](C)(C)CC(=O)Nc1ccc(C(=O)/C=C/c2cccc(Cl)c2)cc1.[Cl-] | 4 |

System: Staphylococcus aureus
Assay: Antibacterial activity against methicillin-resistant Staphylococcus aureus clinical isolate 1208143 after 16 to 20 hrs by broth microdilution method
Format: functional
Settings: not given
Outline: as §2

| SMILES | MIC [µg/mL] |
| --- | --- |
| CCCCCCCC[N+](C)(C)CC(=O)Nc1ccc(C(=O)/C=C/c2cccc(Cl)c2)cc1.[Cl-] | 1 |

System: Klebsiella pneumoniae
Assay: Antibacterial activity against drug-resistant carbapenemase producing Klebsiella pneumoniae clinical isolate KP-14-8 after 16 to 20 hrs by broth microdilution method
Format: functional
Settings: not given
Outline: as §2

| SMILES | MIC [µg/mL] |
| --- | --- |
| CCCCCCCC[N+](C)(C)CC(=O)Nc1ccc(C(=O)/C=C/c2cccc(Cl)c2)cc1.[Cl-] | 4 |

System: Klebsiella pneumoniae
Assay: Antibacterial activity against drug-resistant carbapenemase producing Klebsiella pneumoniae clinical isolate KP-13-45 after 16 to 20 hrs by broth microdilution method
Format: functional
Settings: not given
Outline: as §2

| SMILES | MIC [µg/mL] |
| --- | --- |
| CCCCCCCC[N+](C)(C)CC(=O)Nc1ccc(C(=O)/C=C/c2cccc(Cl)c2)cc1.[Cl-] | 4 |

System: Klebsiella pneumoniae
Assay: Antibacterial activity against drug-resistant carbapenemase producing Klebsiella pneumoniae clinical isolate KP-14-3 after 16 to 20 hrs by broth microdilution method
Format: functional
Settings: not given
Outline: as §2

| SMILES | MIC [µg/mL] |
| --- | --- |
| CCCCCCCC[N+](C)(C)CC(=O)Nc1ccc(C(=O)/C=C/c2cccc(Cl)c2)cc1.[Cl-] | 4 |

System: Klebsiella pneumoniae
Assay: Antibacterial activity against drug-resistant carbapenemase producing Klebsiella pneumoniae clinical isolate KP-14-1 after 16 to 20 hrs by broth microdilution method
Format: functional
Settings: not given
Outline: as §2

| SMILES | MIC [µg/mL] |
| --- | --- |
| CCCCCCCC[N+](C)(C)CC(=O)Nc1ccc(C(=O)/C=C/c2cccc(Cl)c2)cc1.[Cl-] | 8 |

System: Klebsiella pneumoniae
Assay: Antibacterial activity against drug-resistant carbapenemase producing Klebsiella pneumoniae clinical isolate KP-14-4 after 16 to 20 hrs by broth microdilution method
Format: functional
Settings: not given
Outline: as §2

| SMILES | MIC [µg/mL] |
| --- | --- |
| CCCCCCCC[N+](C)(C)CC(=O)Nc1ccc(C(=O)/C=C/c2cccc(Cl)c2)cc1.[Cl-] | 4 |

System: Klebsiella pneumoniae
Assay: Antibacterial activity against drug-resistant carbapenemase producing Klebsiella pneumoniae clinical isolate KP-13-54 after 16 to 20 hrs by broth microdilution method
Format: functional
Settings: not given
Outline: as §2

| SMILES | MIC [µg/mL] |
| --- | --- |
| CCCCCCCC[N+](C)(C)CC(=O)Nc1ccc(C(=O)/C=C/c2cccc(Cl)c2)cc1.[Cl-] | 4 |

System: Klebsiella pneumoniae
Assay: Antibacterial activity against drug-resistant carbapenemase producing Klebsiella pneumoniae clinical isolate KP-14-2 after 16 to 20 hrs by broth microdilution method
Format: functional
Settings: not given
Outline: as §2

| SMILES | MIC [µg/mL] |
| --- | --- |
| CCCCCCCC[N+](C)(C)CC(=O)Nc1ccc(C(=O)/C=C/c2cccc(Cl)c2)cc1.[Cl-] | 8 |
